Results of several laboratories.
Each line is one published result; the experiments were not run side by side. Converted amounts (≈) assume the structure as drawn.

SMILES	organism	test	system	conditions	measurement	result
C=CCON(C(=O)c1cc([N+](=O)[O-])cc(C(F)(F)F)c1)C1CC(=O)N1SC (stereo not drawn)	Mycolicibacterium vaccae	microbial growth			MIC	6.25 µM
Cc1cc(CCCOc2c(C)cc(-c3noc(C(F)(F)F)n3)cc2C)on1	Enterovirus	cytopathic effect, inhibitor	HeLa		IC50	50 nM
CCCCCCCCCCCC(=O)Oc1c(C)c(O)c(C(=O)/C=C/c2ccccc2)c(OC)c1C	Pseudomonas aeruginosa	microbial killing, broth dilution	ATCC27853		MBC	> 5000 µg/mL
Nc1nc(-c2ccccc2)nc2[nH]nc(Nc3ccc(C(F)(F)F)cc3)c12	Enterovirus	cytopathic effect	HeLa		IC50	4590 nM
OC(Cn1cncn1)(Cn1cncn1)c1ccc(F)cc1F	Kluyveromyces marxianus	microbial growth, broth dilution		24 h	MIC90	1 µg/mL (≈ 3.27 µM)
O=C(O)c1cn(C2CC2)c2cc(N3CCNCC3)c(F)cc2c1=O	Mycolicibacterium vaccae	microbial growth	10670	1000 µg/mL	inhibition zone	21 mm
CC1(C)S[C@@H]2[C@H](NC(=O)[C@H](N)c3ccccc3)C(=O)N2[C@H]1C(=O)O	Limosilactobacillus reuteri	microbial growth, broth dilution	ATCC23272		MIC	1 µg/mL
O=C(Nc1ccccc1-c1ccc(F)c(F)c1)c1nccnc1C(F)(F)F	Mycosphaerella arachidis	microbial growth			EC50	0.12 µg/mL (≈ 0.316 µM)
O=C1CC(N(OCc2ccccc2)C(=O)c2cc([N+](=O)[O-])cc(C(F)(F)F)c2)N1 (stereo not drawn)	Mycolicibacterium vaccae	microbial growth			MIC	6.25 µM
